# In the library only some 3.7% were active in any assay of this set; here they are far more common.
# KCNK9 inh-1 – human KCNK9 channel inhibition; AID 488922; Q9NPC2; HEK293 KCNK9, FluxOR thallium flux fluorescence; hits give low values; B-score at 10 µM; hit rate 1.2% among 310,000;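 active = ratio B-score over 3 SD below the library mean, with starting fluorescence within 5 SD of its mean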;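 note: negative B-score means less thallium flux so channel inhibition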
# Kir21 inh – blocks the mouse Kir2.1 inward-rectifier potassium channel; P35561; HEK293-Kir2.1, FluxOR thallium flux fluorescence; hits give low values; B-score at 10 µM; hit rate 0.85% among 310,000; AID 1672;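 active = fluorescence ratio B-score at or below minus 3 SD of library scores, with starting-brightness B-score within 2 SD, cut at about -4.2 in these data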;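 note: channel flux triggered by added potassium and thallium sulfate stimulus; B-score of peak minus minimum fluorescence over baseline after thallium stimulus; more negative B-score means stronger Kir2.1 block with less thallium influx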
# Target sequence (P35561 whole entry, looked up): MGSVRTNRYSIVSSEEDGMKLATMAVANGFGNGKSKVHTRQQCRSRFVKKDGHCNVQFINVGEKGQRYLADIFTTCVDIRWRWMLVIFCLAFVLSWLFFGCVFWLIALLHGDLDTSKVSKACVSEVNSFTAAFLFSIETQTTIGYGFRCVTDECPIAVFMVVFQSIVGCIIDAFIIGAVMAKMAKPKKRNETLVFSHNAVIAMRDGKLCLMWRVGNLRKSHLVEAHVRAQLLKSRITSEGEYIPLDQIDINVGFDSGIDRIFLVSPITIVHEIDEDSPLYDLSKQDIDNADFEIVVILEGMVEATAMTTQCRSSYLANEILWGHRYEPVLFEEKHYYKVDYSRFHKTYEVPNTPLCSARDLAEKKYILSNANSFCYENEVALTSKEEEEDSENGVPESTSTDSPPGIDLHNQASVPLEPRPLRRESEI
# KCNQ1 inh – human KCNQ1 channel inhibition | B-score at 10 µM | P51787 | hit rate 1.3% among 310,000 | CHO-K1 KCNQ1, FluxOR thallium flux fluorescence; hits give high values;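 active = compounds whose thallium flux B-score, printed positive for inhibition, exceeds three library SD while starting fluorescence stays within three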;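 note: channel opened by potassium depolarization with thallium stimulus after 20 min compound exposure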
# KCNQ1 act – human KCNQ1 channel potentiation or activation; CHO-K1 KCNQ1, thallium flux FluxOR fluorescence; hits give high values; P51787; AID 2648; B-score at 10 µM; hit rate 0.35% among 310,000;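 active = fluorescence ratio B-score, a plate-corrected score, at least three library SD, with initial intensity B-score within 5 SD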
#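 Medium – assay buffer, equal DMSO in all wells · Material – CHO-K1 cell line with stable KCNQ1 potassium channel expression · Signal – kinetic FluxOR thallium fluorescence, 10-s 1-Hz baseline, 110-s post-stimulus read · Compound – single concentration per compound, DMSO matched to controls · Schedule – 37 °C overnight plating, 90-min dark dye load, 20-min compound pretreatment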
# KCNK3 inh – human KCNK3 channel inhibition, primary screen; CHO-KCNK3 thallium flux, FluxOR fluorescence; hits give low values; B-score at 10 µM; O14649; AID 602410; hit rate 0.84% among 340,000;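 active = B-score under library mean minus 4 SD, starting fluorescence ratio at most library mean plus 5 SD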;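 note: more negative B-score means stronger inhibition of thallium flux through KCNK3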
# hERG rescue – hERG (human) protection from proarrhythmic block; Q12809; CHO-hERG, FluxOR thallium flux, dofetilide IC70 present; activation (rescue from dofetilide block), less the hit threshold, % at 10 µM; hit rate 0.51% among 310,000;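 active = activation above the mean of controls blocked by dofetilide plus 5 SD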;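 note: thallium influx through hERG after potassium depolarization seen as dye fluorescence rise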
# hERG inh – blocks human hERG, in counter-screen for Kir2.1 inhibitors. hit rate 20% among 320. shares compounds with Kir21 inh. inhibition, % at 10 µM. hERG-expressing cells, thallium flux;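 note: host cells are CHO cells stably expressing hERG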
# KCNK9 inh-2 – tests whether Kir2.1 inhibitors also affect human KCNK9 | shares compounds with Kir21 inh | KCNK9-expressing cells, ion flux inhibition | inhibition, % at 10 µM | hit rate 5% among 320
# Kir21 ephys inh – blocks mouse Kir2.1 current in automated electrophysiology | inhibition, % at 25 µM | shares compounds with Kir21 inh | AID 463252 | hit rate 71% among 320 | Kir2.1 cells, automated patch-clamp current inhibition
# * hit, by the source's call; i = inactive; . = no result given. Unless noted, the rule behind the calls is not given here.
SMILES,KCNK9 inh-1,Kir21 inh,KCNQ1 inh,KCNQ1 act,KCNK3 inh,hERG rescue,hERG inh,KCNK9 inh-2,Kir21 ephys inh
CCOC(=O)Cn1c(-c2ccccc2)nc2ccccc2c1=O,i,-0.17,i,i,i,-12,.,.,.
Cc1cc(NC(=O)CSc2nc(CC(C)(C)C)nc3c2c(=O)n(C)c(=O)n3C)no1,i,3.6,i,i,i,-9,i,i,i
CC(C)(C)NC(=S)N/N=C/c1cccnc1,i,0.21,i,i,i,-9,.,.,.
O=C(O)CCC(=O)Nc1ccccc1Oc1ccccc1,i,0.06,i,i,i,-5,.,.,.
Cc1cc(Cl)cc(Br)c1OCCCNCC(C)O (centres undefined),i,-9.3*,i,i,i,-6,i,i,39%*
CC1CCC2(CC1)NC(=O)N(CC(=O)Nc1ccc(C(N)=O)cc1)C2=O (centres undefined),.,.,.,.,i,.,.,.,.
Cc1ccc(OC(C)C(=O)N2CCc3ccccc32)cc1 (centres undefined),i,0.56,i,i,i,-4,.,.,.
OC(CNCc1ccco1)Cn1c2ccccc2c2ccccc21 (centres undefined),i,-11*,i,i,i,-12,61%*,i,25%*
Cc1cc(NC(=O)CSCC(=O)OC(C)C(=O)c2cc(C)c(C)cc2C)no1 (centres undefined),i,-6.3*,i,i,i,-9,i,i,18%*
CCCCN(Cc1ccco1)S(=O)(=O)c1csc(C(N)=O)c1,i,-7.2*,i,i,i,-9,i,i,46%*
CCOC(=O)N1CCC2CC1c1cc(-c3cccc(OC)c3)ccc12 (centres undefined),.,.,.,.,i,.,.,.,.
NC(=O)C1=C[C@@H](C2CCCCC2)C[C@@H](OCc2ccc(CO)cc2)O1,i,-7.7*,i,i,i,-10,i,i,26%*
CN(C)c1ccc(Nc2nc(N)c3ccccc3n2)cc1,i,-7.5*,i,i,i,-8,i,i,65%*
CN(C)CCCn1c(=O)n(CCc2ccccc2)c(=O)c2c3c(sc21)CCCCC3,i,-3,i,i,i,-12,.,.,.
Cc1ccc2nc(N3CCN(CCO)CC3)nc(-c3ccccc3)c2c1,i,-7*,i,i,i,-11,60%*,i,16%*
O=C1CN(S(=O)(=O)c2cccc(Cl)c2Cl)c2ccccc2N1,i,-5.7*,i,i,i,-7,i,i,i
CCOc1ccc(NC(=O)CSc2nc3ccccc3nc2N2CCCC2)cc1,i,-1.2,i,i,i,-9,.,.,.
O=C(Oc1cccc(OC(=O)c2ccco2)c1)c1ccco1,i,-5.7*,i,i,i,-7,i,i,i
Cc1ccc(C(=O)Nc2ccc3c(c2)OCO3)cc1S(=O)(=O)N1CCCC1,i,-0.53,i,i,i,-4,.,.,.
CCCCC(=O)Nc1ccc(F)c(Cl)c1,i,0.44,i,i,i,-13,.,.,.
CN(C)c1ccc(C(C#N)c2ccccc2)nn1 (centres undefined),i,-1.1,i,i,i,-4,.,.,.
Cc1cc(S(=O)(=O)Nc2cc(C)c(O)c(C)c2)c(C)s1,i,-6.7*,i,i,i,-3,i,i,18%*
O=C(CN1CCCCC1)Nc1ccccc1,i,0.03,i,i,i,-10,.,.,.
Cc1ccc(C(=O)NNC(=S)NC(=O)c2ccccc2)cc1,i,2.6,i,8*,i,23*,i,i,i
